Drawing on ChEMBL document CHEMBL1782044, “Aspartic vinyl sulfones: inhibitors of a caspase-3-dependent pathway” (Eur J Med Chem, 2011), this text covers Activity and inhibition for 16 compounds.

SMILES strings stand for the structures. Calls of active or inactive are those of the source. The calls are words filed in the database; no cut-off is given here.

The subject of series [1] is Saccharomyces cerevisiae. In words: Growth stimulation in Saccharomyces cerevisiae CG379 transformed with empty vector at 5 to 100 uM after 2 days. The format is organism-based. To be noted: in vivo, 48 h.
Another series addresses T1, Caspase-3 (Homo sapiens) (UniProt P42574).
T1 sequence (whole entry): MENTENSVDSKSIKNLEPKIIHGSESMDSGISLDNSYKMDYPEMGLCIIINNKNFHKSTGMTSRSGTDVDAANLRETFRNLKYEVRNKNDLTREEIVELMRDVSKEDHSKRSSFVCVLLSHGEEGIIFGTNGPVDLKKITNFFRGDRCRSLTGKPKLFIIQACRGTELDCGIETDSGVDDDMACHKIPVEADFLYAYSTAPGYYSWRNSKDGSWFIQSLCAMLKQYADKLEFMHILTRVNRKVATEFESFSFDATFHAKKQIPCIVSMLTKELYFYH
In words: Inhibition of human recombinant caspase-3 assessed as fluorescent 7-amido-4-methylcoumarin release using Ac-DEVD-AMC as peptide substrate at <200 uM by fluorometric assay. Put shortly: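 Recombinant human caspase-3 (stock 10 U/ml in assay buffer) mixed with inhibitor at various concentrations. Reaction started with AMC substrate at 200 (final). Buffer was 20 mM HEPES, 2 mM EDTA, 0.1% CHAPS, 5 mM DTT, pH 7.4. AMC release followed continuously at 37 °C by fluorescence, excitation 360 nm and emission 460 nm. IC50 determined.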

For series [2], the system named is Saccharomyces cerevisiae. Kind of series: Growth stimulation in Saccharomyces cerevisiae CG379 transformed with empty vector at 5 to 50 uM after 2 days. The series is classed as organism-based. Conditions: in vivo, 48 h.

`CC[C@H](C)[C@H](NC(=O)OCc1ccccc1)C(=O)N[C@H](/C=C/S(C)(=O)=O)CC(=O)O`: the Activity with Saccharomyces cerevisiae [1] was -3.3%.

Take `CC(C)[C@H](NC(=O)OCc1ccccc1)C(=O)N[C@H](/C=C/S(C)(=O)=O)CC(=O)O`: the Activity in the series on Saccharomyces cerevisiae [1] is reported as -1%.

`C[C@H](NC(=O)OCC1c2ccccc2-c2ccccc21)C(=O)N[C@H](/C=C/S(=O)(=O)c1ccccc1)CC(=O)O`: the inhibition entry at Caspase-3 (Homo sapiens) was “inactive”.

As to `CC[C@H](C)[C@H](NC(=O)OCc1ccccc1)C(=O)N[C@H](/C=C/S(=O)(=O)c1ccccc1)CC(=O)O`, the Activity in the series on Saccharomyces cerevisiae [1] stood at 1.9%.

Turning to `CS(=O)(=O)/C=C/[C@H](CC(=O)O)NC(=O)OCC1c2ccccc2-c2ccccc21`, the Activity with Saccharomyces cerevisiae [1] was 1.7%.

On to `C[C@H](NC(=O)OCc1ccccc1)C(=O)N[C@H](/C=C/S(=O)(=O)c1ccccc1)CC(=O)O`, for which the inhibition entry at Caspase-3 (Homo sapiens) was “inactive”.

As for `O=C(O)C[C@@H](/C=C/S(=O)(=O)c1ccccc1)NC(=O)OCC1c2ccccc2-c2ccccc21`, the Activity in the series on Saccharomyces cerevisiae [1] worked out at 2.8%.

`C[C@H](NC(=O)OCc1ccccc1)C(=O)N[C@H](/C=C/S(C)(=O)=O)CC(=O)O`: the inhibition result on Caspase-3 (Homo sapiens) was “inactive”.

For `CC(C)[C@H](NC(=O)OCC1c2ccccc2-c2ccccc21)C(=O)N[C@H](C(=O)N[C@H](/C=C/S(=O)(=O)c1ccccc1)CC(=O)O)C(C)C`, the inhibition result at Caspase-3 (Homo sapiens) was “inactive”.

Consider `CC(C)[C@H](NC(=O)OCC1c2ccccc2-c2ccccc21)C(=O)N[C@H](C(=O)N[C@H](/C=C/S(C)(=O)=O)CC(=O)O)C(C)C`, for which the inhibition result on Caspase-3 (Homo sapiens) was “inactive”.

`CC(C)[C@H](NC(=O)OCC1c2ccccc2-c2ccccc21)C(=O)N[C@H](/C=C/S(=O)(=O)c1ccccc1)CC(=O)O`: the Activity with Saccharomyces cerevisiae [1] is 1.3%.

`CC(C)[C@H](NC(=O)OCC1c2ccccc2-c2ccccc21)C(=O)N[C@H](/C=C/S(C)(=O)=O)CC(=O)O`: the Activity in the series on Saccharomyces cerevisiae [1] is reported as -7%.

Turning to `CC[C@H](C)[C@H](NC(=O)OCC1c2ccccc2-c2ccccc21)C(=O)N[C@H](/C=C/S(C)(=O)=O)CC(=O)O`, the inhibition entry at Caspase-3 (Homo sapiens) was “inactive”.

As to `CC[C@H](C)[C@H](NC(=O)OCC1c2ccccc2-c2ccccc21)C(=O)N[C@H](/C=C/S(=O)(=O)c1ccccc1)CC(=O)O`, the inhibition entry at Caspase-3 (Homo sapiens) was “inactive”.

Consider `C[C@H](NC(=O)OCC1c2ccccc2-c2ccccc21)C(=O)N[C@H](/C=C/S(C)(=O)=O)CC(=O)O`, for which the inhibition result at Caspase-3 (Homo sapiens) is “inactive”.

As to `CC(=O)N[C@@H](CC(=O)O)C(=O)N[C@@H](CCC(=O)O)C(=O)N[C@H](C(=O)N[C@@H](CC(=O)O)C(=O)CCl)C(C)C`, in the series on Saccharomyces cerevisiae [2], the Activity is on record as 1.7%.
